In ChEMBL document CHEMBL3297702, “Improving photodynamic inactivation of bacteria in dentistry: highly effective and fast killing of oral key pathogens with novel tooth-colored type-II photosensitizers” (J Med Chem, 2014):
Activity calls are given as the source filed them. The calls are words filed in the database; no cut-off is given here.

Legend:
[1] = system: Enterococcus faecalis; experiment: Photodynamic inactivation of Enterococcus faecalis ATCC 29212 assessed as reduction of log10 CFU at 1 to 250 uM preincubated for 10 secs followed by irradiation with 25 j/cm'2 for 20 secs measured after 24 hrs by agar plating method; assay type: functional, organism-based
How it was run: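 E. faecalis ATCC 29212, aerobic overnight BHI culture at 37 °C, was harvested at stationary phase and suspended in PBS at 10^7–10^8 bacteria/mL. It was mixed 1:1 with PS to 0–250 µM final, held 10 s, then illuminated (1260 ± 50 mW/cm2) or kept dark. Dilutions were plated on Mueller-Hinton agar, aerobic 37 °C 24 h, CFU counted. Medians of three independent triplicate experiments, referred to untreated controls.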

[2] = system: Actinomyces naeslundii; experiment: Photodynamic inactivation of Actinomyces naeslundii T14V assessed as reduction of log10 CFU at 1 to 250 uM preincubated for 10 secs followed by irradiation with 25 j/cm'2 for 20 secs measured after 48 hrs by agar plating method; assay type: functional, organism-based
How it was run: (§1)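 A. naeslundii T14V grown overnight at 37 °C, shaken, aerobically in BHI broth. Harvested at stationary phase, resuspended in PBS to 10^7–10^8 bacteria/mL (OD600). Mixed 1:1 with PS (final 0–250 µM) or water, 10 s incubation, then blue photopolymerizer light (1260 ± 50 mW/cm2) or dark. Tenfold dilutions plated on blood agar, aerobic 37 °C 48 h, CFU counted; medians of three independent experiments in triplicate.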

[3] = system: Aggregatibacter actinomycetemcomitans; experiment: Photodynamic inactivation of Aggregatibacter actinomycetemcomitans ATCC 43718 assessed as reduction of log10 CFU at 1 to 250 uM incubated prior to irradiation with 150 j/cm'2 for 120 secs measured after 48 hrs by agar plating method; assay type: functional; settings: Y4
How it was run: (§2)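 A. actinomycetemcomitans ATCC 43718 cultured overnight in BHI broth under anaerobic conditions, 37 °C with shaking. Stationary-phase cells were spun down, taken up in PBS to 10^7–10^8/mL, and combined 1:1 with PS (final 0–250 µM) or water. After 10 s they were irradiated at 1260 ± 50 mW/cm2 or kept dark. Serial dilutions went onto BHI agar, incubated anaerobically at 37 °C for 48 h, and CFU were scored. Results are medians from 3 experiments × triplicate versus untreated controls.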

[4] = system: Streptococcus mutans; experiment: Photodynamic inactivation of Streptococcus mutans ATCC 25175 assessed as reduction of log10 CFU at 10 uM incubated prior to irradiation with 50 j/cm'2 for 40 secs measured after 48 hrs by agar plating method (reference value: <1 no unit); assay type: functional
[5] = system: Aggregatibacter actinomycetemcomitans; experiment: Photodynamic inactivation of Aggregatibacter actinomycetemcomitans ATCC 43718 assessed as reduction of log10 CFU at 100 uM incubated prior to irradiation with 50 j/cm'2 for 40 secs measured after 48 hrs by agar plating method (reference value: <1 no unit); assay type: functional, Y4; how it was run: as §2
[6] = system: Streptococcus mutans; experiment: Photodynamic inactivation of Streptococcus mutans ATCC 25175 assessed as reduction of log10 CFU at 5 uM incubated prior to irradiation with 25 j/cm'2 for 20 secs measured after 48 hrs by agar plating method (reference value: <1 no unit); assay type: functional
[7] = system: Aggregatibacter actinomycetemcomitans; experiment: Photodynamic inactivation of Aggregatibacter actinomycetemcomitans ATCC 43718 assessed as reduction of log10 CFU at 1 uM incubated prior to irradiation with 25 j/cm'2 for 20 secs measured after 48 hrs by agar plating method relative to control; assay type: functional, Y4; how it was run: as §2
[8] = system: Aggregatibacter actinomycetemcomitans; experiment: Photodynamic inactivation of Aggregatibacter actinomycetemcomitans ATCC 43718 assessed as reduction of log10 CFU at 10 uM incubated prior to irradiation with 150 j/cm'2 for 120 secs measured after 48 hrs by agar plating method relative to control; assay type: functional, Y4; how it was run: as §2
[9] = system: Actinomyces naeslundii; experiment: Photodynamic inactivation of Actinomyces naeslundii T14V assessed as reduction of log10 CFU at 1 uM incubated prior to irradiation with 150 j/cm'2 for 120 secs measured after 48 hrs by agar plating method (reference value: <1 no unit); assay type: functional; how it was run: as §1
[10] = system: Streptococcus mutans; experiment: Photodynamic inactivation of Streptococcus mutans ATCC 25175 assessed as reduction of log10 CFU at 100 uM incubated prior to irradiation with 25 j/cm'2 for 20 secs measured after 48 hrs by agar plating method (reference value: <1 no unit); assay type: functional
[11] = system: Actinomyces naeslundii; experiment: Photodynamic inactivation of Actinomyces naeslundii T14V assessed as reduction of log10 CFU at 10 uM incubated prior to irradiation with 50 j/cm'2 for 40 secs measured after 48 hrs by agar plating method (reference value: <1 no unit); assay type: functional; how it was run: as §1
[12] = system: Aggregatibacter actinomycetemcomitans; experiment: Photodynamic inactivation of Aggregatibacter actinomycetemcomitans ATCC 43718 assessed as reduction of log10 CFU at 1 to 250 uM incubated prior to irradiation with 50 j/cm'2 for 40 secs measured after 48 hrs by agar plating method; assay type: functional; settings: Y4; how it was run: as §2
[13] = system: Streptococcus mutans; experiment: Photodynamic inactivation of Streptococcus mutans ATCC 25175 assessed as reduction of log10 CFU at 1 to 250 uM preincubated for 10 secs followed by irradiation with 50 j/cm'2 for 40 secs measured after 48 hrs by agar plating method; assay type: functional
[14] = system: Actinomyces naeslundii; experiment: Photodynamic inactivation of Actinomyces naeslundii T14V assessed as reduction of log10 CFU at 5 uM incubated prior to irradiation with 25 j/cm'2 for 20 secs measured after 48 hrs by agar plating method (reference value: <1 no unit); assay type: functional; how it was run: as §1
[15] = system: Actinomyces naeslundii; experiment: Photodynamic inactivation of Actinomyces naeslundii T14V assessed as reduction of log10 CFU at 1 uM incubated prior to irradiation with 50 j/cm'2 for 40 secs measured after 48 hrs by agar plating method (reference value: <1 no unit); assay type: functional; how it was run: as §1
[16] = system: Streptococcus mutans; experiment: Photodynamic inactivation of Streptococcus mutans ATCC 25175 assessed as reduction of log10 CFU at 1 to 250 uM preincubated for 10 secs followed by irradiation with 25 j/cm'2 for 20 secs measured after 48 hrs by agar plating method; assay type: functional
[17] = system: Aggregatibacter actinomycetemcomitans; experiment: Photodynamic inactivation of Aggregatibacter actinomycetemcomitans ATCC 43718 assessed as reduction of log10 CFU at 10 uM incubated prior to irradiation with 25 j/cm'2 for 20 secs measured after 48 hrs by agar plating method relative to control; assay type: functional, Y4; how it was run: as §2
[18] = system: Actinomyces naeslundii; experiment: Photodynamic inactivation of Actinomyces naeslundii T14V assessed as reduction of log10 CFU at 5 uM incubated prior to irradiation with 150 j/cm'2 for 120 secs measured after 48 hrs by agar plating method (reference value: <1 no unit); assay type: functional; how it was run: as §1
[19] = system: Enterococcus faecalis; experiment: Toxicity in Enterococcus faecalis ATCC 29212 assessed as reduction of log10 CFU at 1 to 250 uM incubated for 10 secs under dark condition measured after 24 hrs by agar plating method; assay type: organism-based; settings: in vivo
How it was run: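 Dark controls. Overnight BHI cultures (EF, SM, AN aerobic; AA anaerobic; 37 °C) were washed into PBS at 10^7–10^8 cells/mL. They were mixed 1:1 with photosensitizer at final 0–250 µM and incubated 10 s, 7.5 min or 15 min, then kept in the dark for 20, 40 or 120 s. Tenfold dilutions were plated: EF on Mueller-Hinton agar, aerobic 24 h; SM on BHI agar, aerobic 48 h; AN on blood agar, aerobic 48 h; AA on BHI agar, anaerobic 48 h; all at 37 °C. CFU were compared with untreated controls; medians of three independent experiments in triplicate.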

## O=C1C(C[n+]2ccccc2)=Cc2cccc3cccc1c23.[Cl-]
[1]
  Activity: Active
[2]
  Activity: Active
[3]
  Activity: Active
[4]
  log10cfu: >6
[5]
  log10cfu: >6
[6]
  log10cfu: <3
[7]
  log10cfu: <3
[8]
  log10cfu: >6
[9]
  log10cfu: <5
[10]
  log10cfu: >6
[11]
  log10cfu: > 5
[12]
  Activity: Active
[13]
  Activity: Active
[14]
  log10cfu: <3
[15]
  log10cfu: <1
[16]
  Activity: Active
[17]
  log10cfu: >6
[18]
  log10cfu: > 5

## C[N+](C)(CCO)CC1=Cc2cccc3cccc(c23)C1=O.[Cl-]
[4]
  log10cfu: <3
[19]
  Activity: Non-toxic
[5]
  log10cfu: >6
[6]
  log10cfu: <1
[7]
  log10cfu: <1
[8]
  log10cfu: >6
[9]
  log10cfu: <1
[10]
  log10cfu: >6
[11]
  log10cfu: <5
[14]
  log10cfu: <1
[15]
  log10cfu: <1
[17]
  log10cfu: <3
[18]
  log10cfu: <5

## C[N+](C)(C)CC1=Cc2cccc3cccc(c23)C1=O.[Cl-]
[1]
  Activity: Active
[2]
  Activity: Active
[3]
  Activity: Active
[19]
  Activity: Non-toxic
[12]
  Activity: Active
[13]
  Activity: Active
[16]
  Activity: Active
